Active and inactive are the calls of the source. The calls are words filed in the database; no cut-off is given here.
Tests used:
[1] = biological target: T1, Protein deacetylase HDAC6 (Homo sapiens) (UniProt Q9UBN7); assay: Inhibition of HDAC6 in human MV4-11 cells assessed as increase in acetylation of alpha tubulin at 0.25 uM by Western blot analysis; type: cell-based
T1 sequence (whole entry): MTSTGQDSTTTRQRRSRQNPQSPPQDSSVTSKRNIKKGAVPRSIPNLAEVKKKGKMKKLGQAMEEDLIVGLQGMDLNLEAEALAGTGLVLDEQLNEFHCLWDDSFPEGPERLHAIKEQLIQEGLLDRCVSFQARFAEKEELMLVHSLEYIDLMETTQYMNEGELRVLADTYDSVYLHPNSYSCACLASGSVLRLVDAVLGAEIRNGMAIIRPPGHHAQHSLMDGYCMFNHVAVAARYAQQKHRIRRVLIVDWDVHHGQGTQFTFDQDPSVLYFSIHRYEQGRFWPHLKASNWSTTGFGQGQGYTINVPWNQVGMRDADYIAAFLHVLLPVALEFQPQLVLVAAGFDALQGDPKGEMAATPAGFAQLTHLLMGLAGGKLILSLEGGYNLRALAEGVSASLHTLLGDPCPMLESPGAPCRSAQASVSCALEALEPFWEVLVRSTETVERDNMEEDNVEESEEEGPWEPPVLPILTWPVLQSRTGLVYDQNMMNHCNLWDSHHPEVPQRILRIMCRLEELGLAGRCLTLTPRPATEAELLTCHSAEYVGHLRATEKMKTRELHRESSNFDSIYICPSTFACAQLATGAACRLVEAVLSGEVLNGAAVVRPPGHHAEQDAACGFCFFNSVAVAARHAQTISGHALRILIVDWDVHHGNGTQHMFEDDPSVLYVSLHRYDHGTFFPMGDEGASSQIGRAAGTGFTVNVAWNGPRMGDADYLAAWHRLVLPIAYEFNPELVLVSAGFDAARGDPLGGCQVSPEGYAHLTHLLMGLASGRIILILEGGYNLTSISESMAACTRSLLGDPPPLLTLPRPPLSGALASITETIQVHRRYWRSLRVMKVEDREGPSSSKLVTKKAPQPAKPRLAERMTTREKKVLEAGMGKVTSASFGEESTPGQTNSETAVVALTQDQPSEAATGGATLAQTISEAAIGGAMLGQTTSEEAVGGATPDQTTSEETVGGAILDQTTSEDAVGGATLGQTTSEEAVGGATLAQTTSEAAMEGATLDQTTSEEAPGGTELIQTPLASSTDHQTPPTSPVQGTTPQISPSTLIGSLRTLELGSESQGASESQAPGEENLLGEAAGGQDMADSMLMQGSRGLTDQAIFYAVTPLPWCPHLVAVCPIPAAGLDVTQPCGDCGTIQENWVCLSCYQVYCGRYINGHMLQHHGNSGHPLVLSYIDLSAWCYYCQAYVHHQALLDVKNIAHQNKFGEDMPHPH
In short: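 MV4-11 cells incubated with compound for 6 h (0.25–1 μM range), then lysed in RIPA buffer. Lysates were BCA-quantified and run on 4–20% SDS-PAGE, then transferred to nitrocellulose and blocked in 5% milk/PBST. Primary anti-acetyl-α-tubulin mouse monoclonal and HSC70 (1:1000) were applied overnight at 4 °C, followed by HRP anti-mouse (1:5000) and ECL detection.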

[2] = tested on: BV-173; assay: Anti-proliferative activity against human BV-173 cells assessed as cell viability measured after 72 hrs by Cell-Titer assay; type: functional, cell-based; details: BV-173, 72 h
In short: (§1)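 Cells in RPMI-1640 with 10% FBS (AML3 in IMDM with 10% FBS). Cells were plated in 96-well plates, and after 24 h compounds or vehicle (0.5% DMSO) were added. CellTiter-Blue was added after 72 h and fluorescence was read at 560/590 nm. IC50 was obtained by non-linear regression.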

[3] = biological target: T1, Protein deacetylase HDAC6 (Homo sapiens); assay: Inhibition of HDAC6 in human HeLa cells assessed as acetylation of alpha tubulin accumulation at 0.1 uM by DAPI staining based immunofluorescent assay; type: cell-based
In short: (§2)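 HeLa cells plated to sub-confluency and treated after 24 h with compound at 0.1 or 2 μM for 6 h; DMSO served as vehicle control. Cells were fixed (4% formaldehyde), permeabilized (1% Triton X-100) and blocked in 5% BSA for 1 h at room temperature. Staining used anti-acetyl-α-tubulin (1:100) plus anti-acetyl-H3 Lys18 (1:50) with DAPI counterstain, then imaging and quantification. Values are the mean of duplicates.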

[4] = tested on: MM1.S; assay: Anti-proliferative activity against human MM1.S cells assessed as cell viability measured after 72 hrs by Cell-Titer assay; type: functional, cell-based; in short: as §1
[5] = tested on: MV4-11; assay: Anti-proliferative activity against human MV4-11 cells assessed as cell viability measured after 72 hrs by Cell-Titer assay; type: functional, cell-based; details: MV4-11, 72 h
In short: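 MV4-11 cells grown in IMDM with 10% FBS were plated in 96-well plates. After 24 h, compounds or vehicle (0.5% DMSO) were added. After 72 h, CellTiter-Blue was added and fluorescence was read at 560/590 nm. IC50 came from non-linear regression.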

[6] = tested on: RPMI-8226; assay: Anti-proliferative activity against human RPMI-8226 cells assessed as cell viability measured after 72 hrs by Cell-Titer assay; type: functional, cell-based; details: RPMI-8226, 72 h; in short: as §1
[7] = tested on: MOLM-13; assay: Anti-proliferative activity against human MOLM-13 cells assessed as cell viability measured after 72 hrs by Cell-Titer assay; type: functional, cell-based; details: MOLM-13, 72 h; in short: as §1
[8] = biological target: T1, Protein deacetylase HDAC6 (Homo sapiens); assay: Inhibition of HDAC6 in human HeLa cells assessed as acetylation of alpha tubulin accumulation at 2 uM by DAPI staining based immunofluorescent assay; type: cell-based; in short: as §2
[9] = tested on: OCI-AML-3; assay: Anti-proliferative activity against human AML-3 cells assessed as cell viability measured after 72 hrs by Cell-Titer assay; type: functional, cell-based; details: OCI-AML-3, 72 h; in short: as §1
[10] = Anti-proliferative activity against human AR230 cells assessed as cell viability measured after 72 hrs by Cell-Titer assay; type: functional, cell-based
In short: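 AR230 cells were maintained in RPMI-1640 with 10% FBS, 2 mM L-glutamine and 1 μM imatinib. Cells were plated in 96-well plates and dosed after 24 h, with 0.5% DMSO as vehicle. CellTiter-Blue fluorescence was read at 560/590 nm after 72 h. IC50 by non-linear regression.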

[11] = tested on: U-87 MG; assay: Anti-proliferative activity against human U87G cells assessed as cell viability measured after 72 hrs by Cell-Titer assay; type: functional, cell-based, U-87MG ATCC
In short: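 U87G cells grown in EMEM with 10% FBS were plated in 96-well plates and dosed after 24 h, with 0.5% DMSO as vehicle. CellTiter-Blue read-out at 560/590 nm fluorescence after 72 h. IC50 by non-linear regression.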

[12] = tested on: Jurkat; assay: Anti-proliferative activity against human Jurkat cells assessed as cell viability measured after 72 hrs by Cell-Titer assay; type: functional, cell-based; in short: as §1
[13] = tested on: HeLa; assay: Anti-proliferative activity against human HeLa cells assessed as cell viability measured after 72 hrs by Cell-Titer assay; type: functional, cell-based
In short: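 HeLa cells grown in DMEM with 10% FBS were plated in 96-well plates. After 24 h they were treated with compound or 0.5% DMSO vehicle. CellTiter-Blue was added at 72 h and read at 560/590 nm fluorescence. IC50 from non-linear regression.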

[14] = Anti-proliferative activity against human MRC9 cells assessed as cell viability measured after 72 hrs by Cell-Titer assay; type: functional, cell-based; details: MRC9, 72 h; in short: as §1

Activity [1]	Activity [3]	IC50 [4] [nM]	IC50 [5] [nM]	IC50 [6] [nM]	IC50 [7] [nM]	Activity [8]	IC50 [9] [nM]	IC50 [11] [nM]	IC50 [12] [nM]	IC50 [13] [nM]	SMILES	IC50 [2] [nM]	IC50 [10] [nM]	IC50 [14] [nM]
Active	inactive	1600	1200	6500	13500	inactive	7700	9100	1200	7000	O=C(CCCCCCNC(=O)c1cnc(N(c2ccccc2)c2ccccc2Cl)nc1)NO [CITARINOSTAT]	900	4300	30400
Active	inactive	700	600	700	2000	Active	3300	2000	1900	3500	O=C(NO)c1ccc(CN(Cc2cccnc2)S(=O)(=O)c2cc(F)c(F)c(F)c2F)cc1	1700	1500	> 50000
